Consider one molecule from ChEMBL document CHEMBL4229360, “Antimalarial agents against both sexual and asexual parasites stages: structure-activity relationships and biological studies of the Malaria Box compound 1-[5-(4-bromo-2-chlorophenyl)furan-2-yl]-N-[(piperidin-4-yl)methyl]methanamine (MMV019918) and analogues” (Eur J Med Chem, 2018).

Usually IC50 stands for the concentration needed to halve the response being measured.

Series [1] relates to Plasmodium falciparum. In words: Gametocytocidal activity against Plasmodium falciparum NF54 HGL gametocytes assessed as inhibition of parasite viability after 72 hrs by ONE-Glo reagent based luminescence assay. Format: functional, organism-based. Summed up:
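NF54 gametocytes raised in 5% haematocrit RPMI1640/10% human serum, with 50 mM NAG on days 4–9. Mainly stage IV gametocytes isolated on day 11 by Percoll gradient and seeded at 5000 cells/well, final DMSO 0.1%. Incubated 72 h at 37 °C, 3% O2, 4% CO2; viability by ONE-Glo luminescence.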

A short description of series [2]: Cardiotoxicity in Langendorff perfused Wistar rat heart assessed as QTc interval time at 10 uM by electrocardiography (reference value: 76.45 to 80.07 milliseconds). The series is classed as toxicity, tissue-based.
The target of series [3] is T1, Phosphoethanolamine N-methyltransferase (Plasmodium falciparum) (UniProt Q8IDQ9).
T1 sequence (whole entry): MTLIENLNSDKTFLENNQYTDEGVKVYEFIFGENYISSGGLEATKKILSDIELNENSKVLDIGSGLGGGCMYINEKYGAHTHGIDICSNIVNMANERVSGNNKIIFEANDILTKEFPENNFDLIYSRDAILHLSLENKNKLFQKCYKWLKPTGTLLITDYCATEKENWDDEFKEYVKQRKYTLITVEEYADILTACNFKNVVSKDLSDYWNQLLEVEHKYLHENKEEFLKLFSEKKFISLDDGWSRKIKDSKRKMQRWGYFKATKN
Nature of the series: Inhibition of plasmodium falciparum phosphoethanolamine N-methyltransferase expressed in Escherichia coli assessed as remaining enzyme activity at 100 uM using phosphoethanolamine as substrate and [methyl-14C] SAM by radiochemical assay. Summed up: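 Recombinant PfPMT purified from E. coli, 2 μg per 100 μL reaction. Buffer 0.1 M HEPES-KOH pH 8.0, 2 mM Na2EDTA, 10% glycerol, 5% DMSO, with 30 μM SAM (100 nCi [methyl-14C]SAM) and 55 μM phosphoethanolamine; radiochemical read-out.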

Series [4] can be described thus: Cardiotoxicity in Langendorff perfused Wistar rat heart assessed as PQ interval time at 0.1 uM by electrocardiography (reference value: 41.13 to 42.63 milliseconds). Format: toxicity, tissue-based.
Series [5] is described as follows: Cardiotoxicity in Langendorff perfused Wistar rat heart assessed as QRS interval time at 3 uM by electrocardiography (reference value: 13.31 to 14.35 milliseconds). Format: toxicity, tissue-based.
In series [6] the test system is Plasmodium falciparum. Nature of the series: Antiplasmodial activity against chloroquine-resistant Plasmodium falciparum W2 after 72 hrs by lactate dehydrogenase assay. Format: functional, organism-based. Particulars: W2, 72 h; call rule not given here. Summed up:
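Asynchronous blood-stage cultures at 1–1.5% parasitemia and 1% final hematocrit in human A+ RBCs, RPMI 1640 with 1% AlbuMax, hypoxanthine, HEPES and glutamine. Serial dilutions from DMSO stocks, final DMSO <1%. Incubated 72 h at 37 °C under 1% O₂/5% CO₂. IC50 is the mean of ≥3 experiments in duplicate.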

Series [7] relates to Plasmodium falciparum. Nature of the series: Antiplasmodial activity against gametocytes of Plasmodium falciparum NF54 infected in Anopheles mosquitoes assessed as decrease in infection prevalance measured at baseline infection intensity of 30 oocysts/midgut pre-treated with compound for 24 hrs before feeding and measured 8 days post infection by standard membrane feeding assay. Format: functional, organism-based. Summed up:
(§1)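 NF54-HGL luciferase-reporter gametocytes were pre-incubated with compound for 24 h, then membrane-fed to Anopheles mosquitoes. Infection was read by luminescence 8 d post-infection, with 24 mosquitoes analysed per feed and each feed done in duplicate. IC50 was derived for infection intensity and for prevalence at a baseline of 30 oocysts/midgut.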

Series [8] in a line: Cardiotoxicity in Langendorff perfused Wistar rat heart assessed as cycle length interval time at 1 uM by electrocardiography (reference value: 217.15 to 242.23 milliseconds). Format: toxicity, tissue-based.
Series [9] can be described thus: Cardiotoxicity in Langendorff perfused Wistar rat heart assessed as QTc interval time at 3 uM by electrocardiography (reference value: 76.45 to 80.07 milliseconds). The series is classed as toxicity, tissue-based.
Series [10] concerns the target Voltage-dependent L-type calcium channel subunit alpha-1C (Rattus norvegicus, UniProt P22002). In words: Inhibition of CaV1.2 channel in rat tail artery myocytes assessed as reduction in Ba2+ current at 30 uM at -50 mV holding potential by whole-cell patch-clamp assay. Format: cell-based. Summed up: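 Freshly isolated rat tail artery smooth muscle cells (collagenase digestion), whole-cell patch clamp at 20–22 °C. External solution: 5 mM Ba2+, 30 mM TEA; Cs+-based internal solution, pH 7.4. Currents from 250-ms pulses to 0 mV from Vh −50 mV at 0.067 Hz, after 7–10 min stabilisation. Leak corrected with 10 μM nifedipine. Peak current as % of control; n = 3–6 cells from ≥3 animals.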
For orientation: The patch-clamp technique gives a direct electrical read-out from membranes.

A short description of series [11]: Cardiotoxicity in Langendorff perfused Wistar rat heart assessed as QTc interval time at 1 uM by electrocardiography (reference value: 76.45 to 80.07 milliseconds). The series is classed as toxicity, tissue-based.
Series [12] in a line: Cardiotoxicity in Langendorff perfused Wistar rat heart assessed as PQ interval time at 3 uM by electrocardiography (reference value: 41.13 to 42.63 milliseconds). Format: toxicity, tissue-based.
The test system of series [13] is Plasmodium falciparum. Nature of the series: Antiplasmodial activity against asexual blood stage Plasmodium falciparum NF54 after 72 hrs by SYBR green-based fluorometric analysis. Format: functional, organism-based. Conditions: NF54, 72 h. Summed up: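 Asexual NF54 seeded at 0.83% parasitaemia, 1.5% haematocrit, in RPMI1640 with 10% human serum. Serial dilutions, final DMSO 0.1%. Incubated 72 h at 37 °C under 3% O2, 4% CO2, then read by SYBR Green fluorescence.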

Series [14] concerns Plasmodium falciparum. In words: Antiplasmodial activity against gametocytes of Plasmodium falciparum NF54 infected in Anopheles mosquitoes assessed as decrease in infection intensity measured at baseline infection intensity of 30 oocysts/midgut pre-treated with compound for 24 hrs before feeding and measured 8 days post infection by standard membrane feeding assay. The series is classed as functional, organism-based. Summed up:
as §1

Chain of Voltage-dependent L-type calcium channel subunit alpha-1C (P22002 whole entry): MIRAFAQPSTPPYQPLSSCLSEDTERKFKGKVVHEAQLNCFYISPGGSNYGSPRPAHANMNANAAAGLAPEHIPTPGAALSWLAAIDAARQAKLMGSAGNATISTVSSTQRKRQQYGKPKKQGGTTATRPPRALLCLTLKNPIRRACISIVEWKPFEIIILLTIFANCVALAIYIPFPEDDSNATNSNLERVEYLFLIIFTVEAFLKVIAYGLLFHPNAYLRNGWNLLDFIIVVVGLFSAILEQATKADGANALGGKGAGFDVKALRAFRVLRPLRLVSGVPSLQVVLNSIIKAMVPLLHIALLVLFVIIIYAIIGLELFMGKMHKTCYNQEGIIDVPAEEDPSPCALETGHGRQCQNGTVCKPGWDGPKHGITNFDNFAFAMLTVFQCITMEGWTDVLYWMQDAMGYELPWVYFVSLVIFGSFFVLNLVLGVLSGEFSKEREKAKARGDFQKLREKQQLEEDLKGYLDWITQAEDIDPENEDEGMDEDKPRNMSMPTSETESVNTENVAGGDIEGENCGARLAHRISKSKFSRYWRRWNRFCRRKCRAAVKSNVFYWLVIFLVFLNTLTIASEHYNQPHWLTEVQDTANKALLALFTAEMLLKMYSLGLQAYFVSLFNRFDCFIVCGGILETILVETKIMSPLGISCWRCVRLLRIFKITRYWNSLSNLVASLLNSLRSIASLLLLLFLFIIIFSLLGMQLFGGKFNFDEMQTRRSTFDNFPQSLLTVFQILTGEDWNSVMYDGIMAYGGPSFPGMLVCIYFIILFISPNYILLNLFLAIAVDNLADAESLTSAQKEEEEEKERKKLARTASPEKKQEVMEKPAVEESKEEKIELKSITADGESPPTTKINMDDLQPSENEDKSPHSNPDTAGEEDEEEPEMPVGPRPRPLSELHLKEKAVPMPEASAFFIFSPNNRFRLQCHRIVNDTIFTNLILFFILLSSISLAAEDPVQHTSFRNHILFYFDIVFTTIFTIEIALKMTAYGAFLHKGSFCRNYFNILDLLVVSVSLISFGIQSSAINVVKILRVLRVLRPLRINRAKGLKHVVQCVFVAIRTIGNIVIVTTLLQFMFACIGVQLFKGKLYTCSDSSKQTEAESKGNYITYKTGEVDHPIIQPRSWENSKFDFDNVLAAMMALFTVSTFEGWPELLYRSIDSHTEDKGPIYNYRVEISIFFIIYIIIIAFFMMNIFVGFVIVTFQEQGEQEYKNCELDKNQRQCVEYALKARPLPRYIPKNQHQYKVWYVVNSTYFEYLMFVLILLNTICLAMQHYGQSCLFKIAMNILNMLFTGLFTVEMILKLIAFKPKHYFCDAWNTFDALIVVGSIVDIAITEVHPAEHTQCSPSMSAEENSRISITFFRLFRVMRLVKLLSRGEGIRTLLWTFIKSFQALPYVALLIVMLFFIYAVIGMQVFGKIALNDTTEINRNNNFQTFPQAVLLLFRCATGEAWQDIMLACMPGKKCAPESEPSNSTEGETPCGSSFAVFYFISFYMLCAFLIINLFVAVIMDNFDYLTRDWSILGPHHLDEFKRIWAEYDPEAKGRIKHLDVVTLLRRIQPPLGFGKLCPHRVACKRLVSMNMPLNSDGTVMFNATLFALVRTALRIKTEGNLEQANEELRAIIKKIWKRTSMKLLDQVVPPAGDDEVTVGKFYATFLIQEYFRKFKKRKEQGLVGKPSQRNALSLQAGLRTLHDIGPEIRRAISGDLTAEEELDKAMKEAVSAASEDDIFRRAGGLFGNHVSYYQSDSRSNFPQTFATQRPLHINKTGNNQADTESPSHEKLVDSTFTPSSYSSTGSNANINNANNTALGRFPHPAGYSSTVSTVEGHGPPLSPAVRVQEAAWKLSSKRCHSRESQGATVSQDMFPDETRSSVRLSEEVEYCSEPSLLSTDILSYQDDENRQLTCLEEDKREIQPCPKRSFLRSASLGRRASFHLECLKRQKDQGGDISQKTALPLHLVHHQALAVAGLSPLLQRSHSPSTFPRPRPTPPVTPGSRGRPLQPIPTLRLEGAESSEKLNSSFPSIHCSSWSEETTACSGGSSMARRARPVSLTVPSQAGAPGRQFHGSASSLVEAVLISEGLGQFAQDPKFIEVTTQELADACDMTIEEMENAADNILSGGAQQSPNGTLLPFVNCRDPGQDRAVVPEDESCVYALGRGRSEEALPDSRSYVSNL

`Clc1ccc(-c2ccc(CNCC3CCNCC3)o2)c(-c2ccccc2)c1`: the IC50 was 43 nM with Plasmodium falciparum [1]; 2400 nM in the series on Plasmodium falciparum [6]; 830 nM in the series on Plasmodium falciparum [7]; 670 nM in the series with Plasmodium falciparum [13]; 210 nM in the series with Plasmodium falciparum [14]. The Time is listed as 83.77 ms in series [2]; 41.24 ms in series [4]; 14.65 ms in series [5]; 217.02 ms in series [8]; 78.56 ms in series [9]; 77.21 ms in [11]. Besides, in series [12], the Time was 45.47 ms. In series [3], the Activity was determined as 30%. Besides, in [10], the “inhibition (INH)” value is recorded as “Active”.
